{
  "source": "paper PMC9468506",
  "about": "(Current Research in Food Science, 2022)",
  "key": {"anti-PBZ mAb": {"system": "anti-PBZ mAb", "experiment": "TRFMs-LFIA competitive lateral flow immunoassay with anti-PBZ mAb immunoprobe", "type": "binding, mouse", "details": "for IC50: TRFMs-LFIA, coating antigen PBZ-2-BSA, optimal conditions; for CR: cross reactivity = IC50 (PBZ)/IC50 (structural analogue) x 100", "procedure,_shortened": "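Anti-analyte mAb coupled by EDC/NHS to carboxylated time-resolved fluorescent microspheres, activated in MES pH 6.0. Nitrocellulose strip has a T line of coating antigen (2 mg/mL) and a C line of goat anti-mouse IgG (0.16 mg/mL). Probe (7.5 μg/mL stock) and 100 μL standard are premixed 3 min, then the strip is dipped 3 min. The T/C fluorescence ratio gives B/B0 against log concentration. IC50 is taken at 50% B/B0, and CR = IC50 (analyte)/IC50 (analogue) × 100.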"}, "[1]": {"system": "anti-PBZ antibody (mAb or pAb)", "details": "icELISA, cited from earlier work"}, "anti-PBZ pAb": {"system": "anti-PBZ pAb", "details": "TRFIA, water and soil, ref Liu et al. (2016); cited from earlier work"}},
  "note": "Like-named read-outs stand apart in the source and are kept apart here.",
  "data": [
    {"compound": "CCCCC(O)(Cn1cncn1)c1ccc(Cl)cc1Cl", "note": "(stereo not drawn) [Hexaconazole]", "values": [
      {"measurement": "IC50", "setting": "anti-PBZ mAb", "value": ">10", "unit": "µg/mL"},
      {"measurement": "CR", "setting": "anti-PBZ mAb", "value": "<0.1", "unit": "%"}
    ]},
    {"compound": "CC(C)(C)[C@@H](O)[C@@H](Cc1ccc(Cl)cc1)n1cncn1", "note": "[Paclobutrazol]", "values": [
      {"measurement": "IC50", "setting": "[1]; mAb, soil, ref Jin (2019)", "value": 0.0116, "unit": "µg/mL"},
      {"measurement": "IC50", "setting": "[1]; mAb, wheat, ref Cao et al. (2014)", "value": 0.0087, "unit": "µg/mL"},
      {"measurement": "IC50", "setting": "[1]; pAb, fruits, ref Ouyang et al. (2020)", "value": 0.01326, "unit": "µg/mL"},
      {"measurement": "IC50", "setting": "[1]; pAb, water and soil, ref Wang (2016)", "value": 0.02135, "unit": "µg/mL"},
      {"measurement": "IC50", "setting": "anti-PBZ pAb", "value": 0.00109, "unit": "µg/mL"},
      {"measurement": "CR", "setting": "anti-PBZ mAb", "value": 100, "unit": "%"}
    ]},
    {"compound": "CC(C)(C)C(O)(CCc1ccc(Cl)cc1)Cn1cncn1", "note": "(stereo not drawn) [Tebuconazole]", "values": [
      {"measurement": "IC50", "setting": "anti-PBZ mAb", "value": ">10", "unit": "µg/mL"},
      {"measurement": "CR", "setting": "anti-PBZ mAb", "value": "<0.1", "unit": "%"}
    ]},
    {"compound": "CC(C)(C)C(=O)C(Oc1ccc(Cl)cc1)n1cncn1", "note": "(stereo not drawn) [Triadimefon]", "values": [
      {"measurement": "IC50", "setting": "anti-PBZ mAb", "value": 0.44371, "unit": "µg/mL"},
      {"measurement": "CR", "setting": "anti-PBZ mAb", "value": 2.10, "unit": "%"}
    ]},
    {"compound": "CC(C)(C)C(O)C(Oc1ccc(Cl)cc1)n1cncn1", "note": "(stereo not drawn) [Triadimenol]", "values": [
      {"measurement": "IC50", "setting": "anti-PBZ mAb", "value": 0.92421, "unit": "µg/mL"},
      {"measurement": "CR", "setting": "anti-PBZ mAb", "value": 1.01, "unit": "%"}
    ]},
    {"compound": "CC(C)(C)C(O)/C(=C\\c1ccc(Cl)cc1)n1cncn1", "note": "(stereo not drawn) [Uniconazole]", "values": [
      {"measurement": "IC50", "setting": "anti-PBZ mAb", "value": 3.81516, "unit": "µg/mL"},
      {"measurement": "CR", "setting": "anti-PBZ mAb", "value": 0.25, "unit": "%"}
    ]},
    {"compound": "Diniconazole", "values": [
      {"measurement": "IC50", "setting": "anti-PBZ mAb", "value": ">10", "unit": "µg/mL"},
      {"measurement": "CR", "setting": "anti-PBZ mAb", "value": "<0.1", "unit": "%"}
    ]}
  ]
}
